From ChEMBL document CHEMBL1155883, “5-Alkyl-6-benzyl-2-(2-oxo-2-phenylethylsulfanyl)pyrimidin-4(3H)-ones, a series of anti-HIV-1 agents of the dihydro-alkoxy-benzyl-oxopyrimidine family with peculiar structure-activity relationship profile” (J Med Chem, 2008)

Key:
[1] = tested on: Human immunodeficiency virus 1; test: Antiviral activity against HIV1 NL4-3 in human MT4 cells assessed as inhibition of virus-induced cytopathogenicity by MTT assay; format: functional, organism-based; conditions: Human immunodeficiency virus 1, NL4-3, MT4
Summary of the method: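 MT-4 lymphoid cells infected with wild-type HIV-1 NL4-3 in the presence of a range of compound concentrations. Viable cells were counted by MTT colorimetric read-out at day 5 post-infection. EC50 is the concentration giving 50% protection from virus-induced cytopathic effect. Means ± SD from at least two or three experiments.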

[2] = Cytotoxicity against human MT4 cells by MTT assay; format: cell-based
Summary of the method: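 Mock-infected MT-4 cells were exposed to a range of compound concentrations. Viability was read by MTT at day 5. CC50 is the concentration that kills 50% of uninfected cells. The top concentration was limited by compound precipitation in culture medium. Means ± SD from at least two or three experiments.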

[3] = Selectivity index, ratio of CC50 for human MT4 cells to EC50 for HIV1 NL4-3; format: toxicity, cell-based; conditions: read-out: Ratio CC50/EC50
Summary of the method: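 Computed as CC50/EC50. CC50 comes from MTT viability of mock-infected MT-4 cells and EC50 from MTT protection of NL4-3-infected MT-4 cells, both read at day 5.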

[4] = tested on: Human immunodeficiency virus 1; test: Antiviral activity against HIV1 isolates with reverse transcriptase K103N mutation in human MT4 cells assessed as inhibition of virus-induced cytopathogenicity by MTT assay; format: functional, organism-based; conditions: Human immunodeficiency virus 1, MT4
Summary of the method: (§1)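 MT-4 lymphoid cells infected with HIV-1 carrying RT K103N, Y181C or Y188L, in the presence of different drug concentrations. Viable cells counted at day 5 postinfection by MTT colorimetric assay. EC50 is the concentration that inhibits 50% of the HIV-induced cytopathic effect.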

[5] = tested on: Human immunodeficiency virus 1; test: Antiviral activity against HIV1 isolates with reverse transcriptase Y181C mutation in human MT4 cells assessed as inhibition of virus-induced cytopathogenicity by MTT assay; format: functional, organism-based; conditions: Human immunodeficiency virus 1, MT4; summary of the method: as §1
[6] = tested on: Human immunodeficiency virus 1; test: Antiviral activity against HIV1 isolates with reverse transcriptase Y188L mutation in human MT4 cells assessed as inhibition of virus-induced cytopathogenicity by MTT assay; format: functional, organism-based; conditions: Human immunodeficiency virus 1, MT4; summary of the method: as §1
[7] = tested on: Human immunodeficiency virus 1; test: Resistance index, ratio of ID50 for reverse transcriptase Y181I mutant to IC50 for wild-type HIV1 reverse transcriptase
Summary of the method: (§2)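 Recombinant wt and K103N, L100I or Y181I HIV-1 RT (>95% pure), 2-4 nM. RNA-dependent DNA polymerase assay on 0.5 µg poly(rA)/oligo(dT) 10:1 (0.3 µM 3'-OH ends) with 10 µM [3H]-dTTP and 8% final DMSO. Aliquots taken every 2 min. Inhibitor range 0.2-5× ID50, fitted to a noncompetitive model. Fold resistance is mutant ID50 divided by wt ID50.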

[8] = tested on: Human immunodeficiency virus 1; test: Resistance index, ratio of ID50 for reverse transcriptase L100I mutant to IC50 for wild-type HIV1 reverse transcriptase; summary of the method: as §2
[9] = molecular target: Human immunodeficiency virus type 1 reverse transcriptase (Human immunodeficiency virus 1) (UniProt Q72547)
[10] = tested on: Human immunodeficiency virus type 1 reverse transcriptase (Human immunodeficiency virus 1), Q72547 [K103N]
[11] = tested on: Human immunodeficiency virus type 1 reverse transcriptase (Human immunodeficiency virus 1), Q72547 [Y181I]
[12] = tested on: Human immunodeficiency virus type 1 reverse transcriptase (Human immunodeficiency virus 1), Q72547 [L100I]
[13] = tested on: Human immunodeficiency virus 1; test: Resistance index, ratio of EC50 for drug-resistant HIV1 isolate with reverse transcriptase Y181C mutation to EC50 for wild type HIV1 NL4-3; format: functional
Summary of the method: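 Fold resistance is the EC50 against the K103N, Y181C or Y188L mutant strain divided by the EC50 against wt NL4-3. Each EC50 is from MT-4 cells infected in the presence of different drug concentrations, with viability read by MTT at day 5 postinfection.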

[14] = tested on: Human immunodeficiency virus 1; test: Resistance index, ratio of ID50 for reverse transcriptase K103N mutant to IC50 for wild-type HIV1 sreverse transcriptase; summary of the method: as §2

| Compound | EC50 [1] [µM] | CC50 [2] [µM] | selectivity ratio [3] | EC50 [4] [µM] | EC50 [5] [µM] | EC50 [6] [µM] | Ratio [7] | Ratio [8] | ID50 [9] [µM] | ID50 [10] [µM] | ID50 [11] [µM] | ID50 [12] [µM] | Ratio EC50 [13] | Ratio [14] |
| --- | --- | --- | --- | --- | --- | --- | --- | --- | --- | --- | --- | --- | --- | --- |
| Cc1c(Cc2c(F)cccc2F)nc(SCc2ccccc2)[nH]c1=O | 0.13 | > 70 | > 538 | – | – | – | – | – | – | – | – | – | – | – |
| Cc1c(Cc2c(Cl)cccc2Cl)nc(SCC(=O)c2ccc(F)cc2)[nH]c1=O | 0.046 | > 57 | > 1240 | > 57 | > 57 | > 57 | 4 | 56 | 0.19 | > 40 | 0.8 | 10.7 | – | – |
| COc1ccc(C(=O)CSc2nc(Cc3c(F)cccc3Cl)c(C(C)C)c(=O)[nH]2)cc1 | 0.001 | > 11 | > 11000 | > 11 | 0.16 | > 11 | – | – | 0.0007 | > 40 | > 40 | > 40 | 160 | – |
| O=C1Nc2ccc(Cl)cc2[C@@](C#CC2CC2)(C(F)(F)F)O1 [EFAVIRENZ] | 0.007 | > 3 | – | 0.39 | 0.044 | – | – | – | – | – | – | – | – | – |
| CC(=O)CSc1nc(Cc2c(F)cccc2F)cc(=O)[nH]1 | 3.1 | > 81 | > 26 | – | – | – | – | – | – | – | – | – | – | – |
| Cc1ccc(CSc2nc(Cc3c(F)cccc3F)c(C)c(=O)[nH]2)c(C)c1 | 0.4 | > 65 | > 162 | – | – | – | – | – | – | – | – | – | – | – |
| O=c1cc(Cc2c(F)cccc2F)nc(SCc2ccccc2)[nH]1 | 0.1 | > 73 | > 730 | – | – | – | – | – | – | – | – | – | – | – |
| O=C(CSc1nc(Cc2c(F)cccc2F)cc(=O)[nH]1)c1ccccc1 | 1 | > 67 | > 67 | – | – | – | – | – | – | – | – | – | – | – |
| O=c1cc(Cc2c(F)cccc2F)nc(SCCc2ccccc2)[nH]1 | 0.3 | > 70 | > 233 | – | – | – | – | – | – | – | – | – | – | – |
| COc1ccc(C(=O)CSc2nc(Cc3cccc4ccccc34)c(C(C)C)c(=O)[nH]2)cc1 | 0.03 | 203 | 6770 | – | – | – | – | – | – | – | – | – | – | – |
| CC(C)c1c(Cc2c(Cl)cccc2Cl)nc(SCC(=O)c2ccc(F)cc2)[nH]c1=O | 0.064 | > 54 | > 844 | > 54 | > 54 | > 54 | 1530 | – | 0.02 | – | 30.6 | – | – | – |
| COc1ccc(C(=O)CSc2nc(Cc3c(Cl)cccc3Cl)c(C)c(=O)[nH]2)cc1 | 0.067 | > 56 | > 836 | > 56 | 1.2 | > 56 | 5 | – | 0.094 | > 40 | 0.46 | > 40 | 18 | – |
| Cc1c(Cc2c(F)cccc2F)nc(SCc2ccc([N+](=O)[O-])cc2)[nH]c1=O | 1.2 | > 37 | > 31 | – | – | – | – | – | – | – | – | – | – | – |
| COc1ccc(C(=O)CSc2nc(Cc3c(Cl)cccc3Cl)c(C(C)C)c(=O)[nH]2)cc1 | 0.0004 | > 14 | > 35000 | > 14 | 0.23 | > 14 | 1220 | – | 0.014 | > 40 | 17.1 | > 40 | 575 | – |
| COc1ccc(C(=O)CSc2nc(Cc3c(Cl)cccc3Cl)cc(=O)[nH]2)cc1 | 1.22 | > 11 | > 9 | > 11 | > 11 | > 11 | 2 | – | 0.054 | 37.5 | 0.11 | > 40 | – | 694 |
| Cc1c(Cc2c(F)cccc2F)nc(SCc2ccncc2)[nH]c1=O | 0.06 | > 70 | > 1170 | – | – | – | – | – | – | – | – | – | – | – |
